One data set relates to MCF7:WS8 cells. In words: DNA content assay, 2D growth inhibition of MCF7:WS8 cells. Type of data set: cell-based. As to conditions: for growth inhibition, result in words: MCF7:WS8, 2D culture. An outline of the steps: (§1)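 Cells were seeded at 5000/well in 96-well plates and treated with 0.01% (v/v) DMSO vehicle or serially diluted test compound. MCF7:WS8 cells were estrogen-stripped for 2 days beforehand (phenol red-free RPMI-1640, stripped FBS) and read on day 5. MCF7:5C cells, kept in phenol red-free RPMI-1640 with charcoal:dextran-stripped FBS, were read on day 7. Lysis was at −80 °C overnight, then Hoechst 33258 fluorescence was measured in TNE buffer. Data were normalized to vehicle and no cells, from ≥3 biological and analytical replicates.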

In a further data set the test system is MCF7:5C cells. In words: DNA content assay, 2D growth inhibition of MCF7:5C cells. The class given is cell-based. The following applies: for growth inhibition, result in words: 2D culture. In a few lines:
as §1

For the next data set, the system named is ERE-luciferase. Type of data set: cell-based. The following applies: MCF7:WS8, in competition with 1 nM E2. In a few lines:
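MCF7:WS8 cells were grown 3 days in phenol red-free RPMI-1640 with stripped FBS, plated at 1 × 10^5 cells/well, and held 24 h. They were then co-transfected for 6 h (Lipofectamine 2000, Opti-MEM) with pERE-luciferase (three Xenopus vitellogenin A2 EREs driving firefly luciferase) and pRL-TK Renilla. Cells were treated with test compound plus 1 nM E2 for 18 h before dual-luciferase readout.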

A short description of data set [1]: Preliminary PK screen, plasma and brain concentrations by LC-MS/MS. The following applies: for concentration in the brain: 0.5 and 2 h, 100 mg/kg oral. The class given is in vivo, C57BL/6 mice.
The test system of another data set is MCF7:TAM1 spheroids. The data set is described as follows: Spheroid growth assay. The class given is cell-based. As to conditions: 10 nM, 14 days, ATP content. In a few lines:
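MCF7:TAM1 cells, maintained in phenol red-free stripped RPMI-1640 containing 1 μM of the selecting antiestrogen, were plated at 1000–1500 cells/well in ultra-low-attachment round-bottom plates. Spheroids grew untreated for 1–3 days. Half the medium was then replaced with 2× treatment medium, and 1× treatment was repeated every 2–3 days over 14 days; vehicle was 0.01% DMSO. Viability was read by CellTiter-Glo 3D luminescence, normalized to vehicle (1.0) and background (0.0). Three biological and analytical replicates were run, analysed by one-way ANOVA versus vehicle.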

Data set [2] has as its target T1, ERα (Homo sapiens, UniProt P03372).
T1 sequence (P03372 1-595): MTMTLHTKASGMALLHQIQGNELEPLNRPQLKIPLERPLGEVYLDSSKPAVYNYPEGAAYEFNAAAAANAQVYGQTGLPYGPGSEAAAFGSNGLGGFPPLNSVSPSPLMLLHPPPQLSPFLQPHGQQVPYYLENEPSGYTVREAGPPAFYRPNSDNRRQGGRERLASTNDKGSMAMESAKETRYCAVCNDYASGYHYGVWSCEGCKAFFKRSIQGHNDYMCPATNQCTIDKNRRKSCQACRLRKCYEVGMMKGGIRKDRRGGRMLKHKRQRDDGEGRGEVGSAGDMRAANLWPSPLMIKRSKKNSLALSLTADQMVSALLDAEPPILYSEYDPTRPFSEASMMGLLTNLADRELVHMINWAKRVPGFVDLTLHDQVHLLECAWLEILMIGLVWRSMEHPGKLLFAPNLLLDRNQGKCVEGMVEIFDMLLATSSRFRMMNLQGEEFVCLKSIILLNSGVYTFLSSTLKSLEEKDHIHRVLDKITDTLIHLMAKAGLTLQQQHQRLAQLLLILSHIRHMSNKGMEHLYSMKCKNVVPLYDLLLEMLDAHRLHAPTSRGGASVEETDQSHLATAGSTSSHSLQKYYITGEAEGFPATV
In words: ER in-cell western. The class given is cell-based. As to conditions: MCF7:WS8, 24 h treatment. In a few lines:
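MCF7:WS8 cells were stripped for 2 days (phenol red-free medium, stripped FBS), plated at 2.5 × 10^4 cells/well, grown 48 h, then treated 24 h. They were fixed and stained with anti-ERα (H10) by the in-cell western protocol. The IRDye 800CW signal was normalized to CellTag 700 stain.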

The nature of another data set: Full PK analysis of 37d. As to conditions: CD-1, mouse, plasma, po, 50 mg/kg. Type of data set: in vivo, CD-1 mice. In a few lines: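 Test compound was given orally at 50 mg/kg as a solution in water and 10% SBE-β-CD/PEG-400 (9:1 v/v). Plasma was sampled at 10 time points. Samples were diluted in 50% acetonitrile, with working standards serially diluted in 50% acetonitrile in water, and quantified by LC-MS/MS.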

The test system of data set [3] is T47D:WT, T47D:TYS (Y537S) and T47D:TDG (D538G) cells. In words: Spheroid growth assay. The following applies: 10 nM, 11 days treatment. The class given is cell-based.
Data set [4] addresses T1, ERα. In words: ER western assay with proteasomal inhibitor MG-132 in MCF7:WS8 cells. The class given is cell-based. As to conditions: MCF7:WS8, 10 nM, MG-132 1 μM, western blot.

This is an account of results in paper PMC7261373 (Journal of medicinal chemistry, 2019).

Each structure is given as a SMILES string.

For `Cc1ccccc1C(=O)c1sc2cc(O)ccc2c1Oc1ccc(OCCN2CC[C@@H](CF)C2)cc1` [30l, (R)-(3-(4-(2-(3-(Fluoromethyl)pyrrolidin-1-yl)ethoxy)phenoxy)-6-hydroxybenzo[b]thiophen-2-yl)(o-tolyl)methanone], the “growth inhibition, result in words” value with MCF7:WS8 cells is “superior potency and efficacy to 2”; in the data set with MCF7:5C cells it was “superior potency and efficacy to 2”.
In the case of `Cc1cc(F)cc(C)c1C(=O)c1sc2cc(O)ccc2c1Oc1ccc(OCCN2CC[C@@H](CF)C2)cc1` [30m, (R)-(4-Fluoro-2,6-dimethylphenyl)(3-(4-(2-(3-(fluoromethyl)-pyrrolidin-1-yl)ethoxy)phenoxy)-6-hydroxybenzo[b]thiophen-2-yl)-methanone], in the data set with ERE-luciferase, the “antagonism of ERE-luciferase induction by E2, potency in words” value (“antagonism of ERE-luciferase induction” below) was “lower potency”.
With `Cc1cc(F)cc(C)c1C(=O)c1sc2cc(O)ccc2c1Oc1ccc(OCCN2CC(CF)C2)cc1` [30f, (4-Fluoro-2,6-dimethylphenyl)(3-(4-(2-(3-(fluoromethyl)azetidin-1-yl)ethoxy)phenoxy)-6-hydroxybenzo[b]thiophen-2-yl)-methanone], the “concentration in the brain” value in data set [1] lay within 0.6 to 0.75 µM. Moreover, the “inhibition of spheroid growth, in words” value in the data set with MCF7:TAM1 spheroids was “greater efficacy”.
Consider `Cc1ccccc1C(=O)c1sc2cc(O)ccc2c1Oc1ccc(OCCN2CCC2)cc1` [30a, (3-(4-(2-(Azetidin-1-yl)ethoxy)phenoxy)-6-hydroxybenzo[b]-thiophen-2-yl)(o-tolyl)methanone], for which the “growth inhibition, result in words” value with MCF7:5C cells is “significantly reduced efficacy”. Moreover, the “ERα degradation by ICW, result in words” value on ERα [2] is listed as “reduced efficacy”.
For `O=C(c1ccc(O)cc1)c1sc2cc(O)ccc2c1Oc1ccc(OCCN2CC(CF)C2)cc1` [30g, (3-(4-(2-(3-(Fluoromethyl)azetidin-1-yl)ethoxy)phenoxy)-6-hydroxybenzo[b]thiophen-2-yl)(4-hydroxyphenyl)methanone], the “growth inhibition, result in words” value in the data set with MCF7:5C cells is “lost efficacy”.
In the case of `Cc1cc(F)cc(C)c1C(=O)c1sc2cc(O)ccc2c1Oc1ccc(OCCN2CC[C@H](CF)C2)cc1` [30n, (S)-(4-Fluoro-2,6-dimethylphenyl)(3-(4-(2-(3-(fluoromethyl)-pyrrolidin-1-yl)ethoxy)phenoxy)-6-hydroxybenzo[b]thiophen-2-yl)-methanone], the “ERα degradation by ICW, result in words” value at ERα [2] is given as “reduced efficacy”.
With `Cc1ccccc1C(=O)c1sc2cc(O)ccc2c1Oc1ccc(OCCN2CCCCC2)cc1` [30o, (6-Hydroxy-3-(4-(2-(piperidin-1-yl)ethoxy)phenoxy)benzo[b]-thiophen-2-yl)(o-tolyl) Methanone], the “growth inhibition, result in words” value in the data set on MCF7:5C cells was “did not inhibit growth”. In addition, the “ERα degradation by ICW, result in words” value on ERα [2] is “did not induce ER degradation”.
`Cc1cc(O)ccc1C(=O)c1sc2cc(O)ccc2c1Oc1ccc(OCCN2CC(CF)C2)cc1` [30h, (3-(4-(2-(3-(Fluoromethyl)azetidin-1-yl)ethoxy)phenoxy)-6-hydroxybenzo[b]thiophen-2-yl)(4-hydroxy-2-methylphenyl)-methanone]: the “ERα degradation by ICW, result in words” value at ERα [2] is given as “reduced efficacy”. For the same molecule, the “antagonism of ERE-luciferase induction” value in the data set on ERE-luciferase is given as “lower potency”.
Regarding `C[C@]12CC[C@@H]3c4ccc(O)cc4C[C@@H](CCCCCCCCC[S+]([O-])CCCC(F)(F)C(F)(F)F)[C@H]3[C@@H]1CC[C@@H]2O` (stereo partly drawn) [compound 2, fulvestrant, reference compound], the IC50 with MCF7:WS8 cells (MCF7:WS8, 96 h, read-out: pIC50, inhibition of cell growth (converted)) was 0.631 to 1.58 nM; in the data set with MCF7:5C cells (144 h, read-out: pIC50, inhibition of cell growth (converted)) it was 0.631 to 1.58 nM. Further, the “concentration in the brain, in words” value in [1] (30 min, s.c.) is “below the limit of quantification”. For the same molecule, in the data set on MCF7:TAM1 spheroids, the “inhibition of spheroid growth, in words” value is on record as “greater efficacy”.
As for `Cc1cc(F)cc(C)c1C(=O)c1sc2cc(O)ccc2c1Oc1ccc(OC2CN(CCCF)C2)cc1` [37d, (4-Fluoro-2,6-dimethylphenyl)(3-(4-((1-(3-fluoropropyl)azetidin-3-yl)oxy)phenoxy)-6-hydroxybenzo[b]thiophen-2-yl)methanone], in [1], the “concentration in the brain” value is listed as “exceeded 1 μM”. This molecule gave a half-life in the data set “Full PK analysis of 37d” of 4.5 h. Further, the “inhibition of spheroid growth, in words” value in the data set on MCF7:TAM1 spheroids is given as “greater efficacy”. The “efficacy in T47D spheroids, in words” value in data set [3] is “equally as effective as the SERDs, fulvestrant (2) and GDC-0927 (3b), and as the SERM 1b”. In addition, at ERα [4], the “proteasome dependence of ERα degradation, in words” value is “coadministration of a proteasome inhibitor blocked the actions”.
Consider `O=C(c1ccc(OCCN2CCCCC2)cc1)c1c(-c2ccc(O)cc2)sc2cc(O)ccc12` [compound 6, raloxifene, reference compound], for which the “growth inhibition, result in words” value in the data set on MCF7:5C cells is “cross-resistant”.
For `Cc1cc(F)cc(C)c1C(=O)c1sc2cc(O)ccc2c1Oc1ccc(OC2CN(C3CC3)C2)cc1` [37f, (3-(4-((1-Cyclopropylazetidin-3-yl)oxy)phenoxy)-6-hydroxybenzo[b]thiophen-2-yl)(4-fluoro-2,6-dimethylphenyl)-methanone], the “growth inhibition, result in words” value is “potent and effective” in the data set with MCF7:WS8 cells; “loss of efficacy” in the data set on MCF7:5C cells. Also, the “ERα degradation by ICW, result in words” value at ERα [2] was “low efficacy”. Also, the “antagonism of ERE-luciferase induction” value in the data set with ERE-luciferase is given as “lower potency”.
